Assay results as given in ChEMBL document CHEMBL1687781, “Comparative biochemical and computational study of the role of naturally occurring mutations at Ambler positions 104 and 170 in GES β-lactamases” (Antimicrob Agents Chemother, 2010).
≈ marks a conversion by molar mass, not a printed value.

Legend:
Escherichia coli [1] = test: Antimicrobial activity against Escherichia coli DH5[alpha] transformed with pAC-ges1 plasmid encoding Beta-lactamase GES-2 E104, N170 mutant by Etest method; assay type: functional
Escherichia coli [2] = test: Antimicrobial activity against Escherichia coli DH5[alpha] transformed with pAC-ges1 plasmid encoding Beta-lactamase GES-1 E104, G170 mutant in presence of at 2 ug/ml clavulanic acid by Etest method; assay type: functional
Escherichia coli [3] = test: Antimicrobial activity against Escherichia coli DH5[alpha] transformed with pAC-ges1 plasmid encoding Beta-lactamase GES-13 K104, N170 mutant by Etest method; assay type: functional
Escherichia coli [4] = test: Antimicrobial activity against Escherichia coli DH5[alpha] transformed with pAC-ges1 plasmid encoding Beta-lactamase GES-2 E104, N170 mutant in presence of at 2 ug/ml clavulanic acid by Etest method; assay type: functional
In short: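 MIC read by Etest per the manufacturer's instructions. Host was E. coli DH5α carrying the bla_GES gene cloned into the chloramphenicol- and tetracycline-resistant vector pACYC184, with the high-copy plasmid pBC-ges1 as the gene source. The inhibitor was held at a fixed 2 μg/ml.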

Escherichia coli [5] = test: Antimicrobial activity against Escherichia coli DH5[alpha] transformed with pAC-ges1 plasmid encoding Beta-lactamase GES-1 E104, G170 mutant by Etest method; assay type: functional
Escherichia coli [6] = test: Antimicrobial activity against Escherichia coli DH5[alpha] transformed with pAC-ges1 plasmid encoding Beta-lactamase GES-7 K104, G170 mutant by Etest method; assay type: functional
Escherichia coli [7] = test: Antimicrobial activity against Escherichia coli DH5[alpha] transformed with pAC-ges1 plasmid encoding Beta-lactamase GES-13 K104, N170 mutant in presence of at 2 ug/ml clavulanic acid by Etest method; assay type: functional
Escherichia coli [8] = test: Antimicrobial activity against Escherichia coli DH5[alpha] by Etest method; assay type: functional
Escherichia coli [9] = test: Antimicrobial activity against Escherichia coli DH5[alpha] transformed with pAC-ges1 plasmid encoding Beta-lactamase GES-6 K104, S170 mutant in presence of at 2 ug/ml clavulanic acid by Etest method; assay type: functional
Escherichia coli [10] = test: Antimicrobial activity against Escherichia coli DH5[alpha] in presence of at 2 ug/ml clavulanic acid by Etest method; assay type: functional
Escherichia coli [11] = test: Antimicrobial activity against Escherichia coli DH5[alpha] transformed with pAC-ges1 plasmid encoding Beta-lactamase GES-6 K104, S170 mutant by Etest method; assay type: functional
Escherichia coli [12] = test: Antimicrobial activity against Escherichia coli DH5[alpha] transformed with pAC-ges1 plasmid encoding Beta-lactamase GES-5 E104, S170 mutant by Etest method; assay type: functional
Escherichia coli [13] = test: Antimicrobial activity against Escherichia coli DH5[alpha] transformed with pAC-ges1 plasmid encoding Beta-lactamase GES-7 K104, G170 mutant in presence of at 2 ug/ml clavulanic acid by Etest method; assay type: functional
Escherichia coli [14] = test: Antimicrobial activity against Escherichia coli DH5[alpha] transformed with pAC-ges1 plasmid encoding Beta-lactamase GES-5 E104, S170 mutant in presence of at 2 ug/ml clavulanic acid by Etest method; assay type: functional
[15] = Inhibition of Beta-lactamase GES-5 E104, S170 mutant preincubated for 5 mins before substrate addition using cephalothin substrate by spectrophotometry
[16] = Inhibition of Beta-lactamase GES-2 E104, N170 mutant preincubated for 5 mins before substrate addition using cephalothin substrate by spectrophotometry
[17] = Inhibition of Beta-lactamase GES-6 K104, S170 mutant preincubated for 5 mins before substrate addition using cephalothin substrate by spectrophotometry
[18] = Inhibition of Beta-lactamase GES-1 E104, G170 mutant preincubated for 5 mins before substrate addition using cephalothin substrate by spectrophotometry
[19] = Inhibition of Beta-lactamase GES-13 K104, N170 mutant preincubated for 5 mins before substrate addition using cephalothin substrate by spectrophotometry
[20] = Activity of Beta-lactamase GES-7 K104, G170 mutant
In short: (§1)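 Purified GES enzymes, released by mild sonication in 20 mM Tris pH 8.0, then Q-Sepharose and S-Sepharose chromatography, >95% pure by SDS-PAGE, in 50 mM KPi pH 7.6. Protein measured by Bradford. β-Lactam substrates hydrolysed at various concentrations, 25°C, in 50 mM NaCl, 50 mM MOPS pH 7.0.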

[21] = Ratio of Kcat to Km for Beta-lactamase GES-7 K104, G170 mutant; in short: as §1
[22] = Ratio of Kcat to Km for Beta-lactamase GES-2 E104, N170 mutant; in short: as §1
[23] = Ratio of Kcat to Km for Beta-lactamase GES-13 K104, N170 mutant; in short: as §1
[24] = Activity of Beta-lactamase GES-6 K104, S170 mutant; in short: as §1
[25] = Ratio of Kcat to Km for Beta-lactamase GES-1 E104, G170 mutant; in short: as §1
[26] = Ratio of Kcat to Km for Beta-lactamase GES-5 E104, S170 mutant; in short: as §1
[27] = Activity of Beta-lactamase GES-1 E104, G170 mutant; in short: as §1
[28] = Ratio of Kcat to Km for Beta-lactamase GES-6 K104, S170 mutant; in short: as §1
[29] = Activity of Beta-lactamase GES-5 E104, S170 mutant; in short: as §1
[30] = Activity of Beta-lactamase GES-2 E104, N170 mutant; in short: as §1
[31] = Activity of Beta-lactamase GES-13 K104, N170 mutant; in short: as §1
[32] = Inhibition of Beta-lactamase GES-7 K104, G170 mutant preincubated for 5 mins before substrate addition using cephalothin substrate by spectrophotometry

Structure (SMILES)	MIC (Escherichia coli [1]) [µg/mL]	MIC (Escherichia coli [3]) [µg/mL]	MIC (Escherichia coli [5]) [µg/mL]	MIC (Escherichia coli [6]) [µg/mL]	MIC (Escherichia coli [8]) [µg/mL]	MIC (Escherichia coli [11]) [µg/mL]	MIC (Escherichia coli [12]) [µg/mL]	kcat/Km [22] [M⁻¹ s⁻¹]	kcat/Km [23] [M⁻¹ s⁻¹]	Km [24] [µM]	kcat [24] [s⁻¹]	kcat/Km [25] [M⁻¹ s⁻¹]	kcat/Km [26] [M⁻¹ s⁻¹]	Km [27] [µM]	kcat [27] [s⁻¹]	kcat/Km [28] [M⁻¹ s⁻¹]	Km [29] [µM]	kcat [29] [s⁻¹]	Km [30] [µM]	kcat [30] [s⁻¹]	further results
CC1(C)S[C@@H]2[C@H](NC(=O)[C@H](C(=O)O)c3ccsc3)C(=O)N2[C@H]1C(=O)O [TICARCILLIN]	> 256	> 256	> 256	> 256	4 (≈ 10.4 µM)	> 256	> 256														MIC (Escherichia coli [2]): 6 µg/mL; MIC (Escherichia coli [4]): 1.5 µg/mL; MIC (Escherichia coli [7]): 8 µg/mL; MIC (Escherichia coli [9]): > 256 µg/mL; MIC (Escherichia coli [10]): 4 µg/mL; MIC (Escherichia coli [13]): > 256 µg/mL; MIC (Escherichia coli [14]): 16 µg/mL
CC1(C)[C@H](C(=O)O)N2C(=O)C[C@H]2S1(=O)=O [SULBACTAM]																					IC50 [15]: 4500 nM; IC50 [16]: 500 nM; IC50 [17]: 8000 nM; IC50 [18]: 1500 nM; IC50 [19]: 300 nM
CO/N=C(\C(=O)N[C@@H]1C(=O)N2C(C(=O)O)=C(COC(C)=O)CS[C@H]12)c1csc(N)n1 [CEFOTAXIME]	0.75 (≈ 1.65 µM)	3 (≈ 6.59 µM)	1 (≈ 2.2 µM)	1.5 (≈ 3.29 µM)	0.032 (≈ 0.0703 µM)	0.125 (≈ 0.274 µM)	0.125 (≈ 0.274 µM)	140000	1.09e+06	95.6	5.1	370000	30000	152	56.8	50000	133	3.55	261	37.2	Km [20]: 81.6 µM; kcat [20]: 31.4 s⁻¹; kcat/Km [21]: 380000 M⁻¹ s⁻¹; Km [31]: 63.4 µM; kcat [31]: 69 s⁻¹
C[C@]1(Cn2ccnn2)[C@H](C(=O)O)N2C(=O)C[C@H]2S1(=O)=O [TAZOBACTAM]																					IC50 [15]: 500 nM; IC50 [16]: 30 nM; IC50 [17]: 500 nM; IC50 [18]: 30 nM; IC50 [32]: 60 nM; IC50 [19]: 40 nM
C[C@@H](O)[C@H]1C(=O)N2C(C(=O)O)=C(SCCNC=N)C[C@H]12 [IMIPENEM ANHYDROUS]	0.5 (≈ 1.67 µM)	0.25 (≈ 0.835 µM)	0.25 (≈ 0.835 µM)	0.125 (≈ 0.418 µM)	0.064 (≈ 0.214 µM)	0.5 (≈ 1.67 µM)	1.5 (≈ 5.01 µM)	20000	3000	3.92	0.166	5000	260000	1.2	0.006	42000	1.27	0.332	0.87	0.016	Km [31]: 3.1 µM; kcat [31]: 0.009 s⁻¹
CC1(C)S[C@@H]2[C@H](NC(=O)Cc3ccccc3)C(=O)N2[C@H]1C(=O)O								70000	100000	64.2	27.2	260000	320000	120	30.5	420000	88.9	28.6	87.6	5.75	Km [20]: 39 µM; kcat [20]: 14.2 s⁻¹; kcat/Km [21]: 360000 M⁻¹ s⁻¹; Km [31]: 139 µM; kcat [31]: 13.5 s⁻¹
